According to ChEMBL document CHEMBL1221302, “Discovery of imidazo[1,2-b]pyridazine derivatives as IKKbeta inhibitors. Part 1: Hit-to-lead study and structure-activity relationship” (Bioorg Med Chem Lett, 2010):

How the values were obtained:
THP-1 = test: Antiinflammatory activity in human THP1 cells assessed as inhibition of LPS-induced TNFalpha production after 4 hrs by ELISA; assay type: functional, cell-based; details: THP-1, 4 h
Procedure, shortened: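 THP-1 cells primed 3–4 days with 100 nM calcitriol in RPMI-1640 containing 10% FBS, then cultured overnight without calcitriol. Resuspended in RPMI-1640 with 25 mM HEPES at 1.5×10^5 cells/mL. Compound and E. coli O111:B4 LPS added together, 4 h at 37 °C in 5% CO2. TNFα measured in the centrifuged supernatant by ELISA.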

[1] = target: T1, Inhibitor of nuclear factor kappa-B kinase subunit beta (Homo sapiens, UniProt O14920); test: Inhibition of purified His-tagged IKK-beta after 15 mins
T1 sequence (O14920 whole entry): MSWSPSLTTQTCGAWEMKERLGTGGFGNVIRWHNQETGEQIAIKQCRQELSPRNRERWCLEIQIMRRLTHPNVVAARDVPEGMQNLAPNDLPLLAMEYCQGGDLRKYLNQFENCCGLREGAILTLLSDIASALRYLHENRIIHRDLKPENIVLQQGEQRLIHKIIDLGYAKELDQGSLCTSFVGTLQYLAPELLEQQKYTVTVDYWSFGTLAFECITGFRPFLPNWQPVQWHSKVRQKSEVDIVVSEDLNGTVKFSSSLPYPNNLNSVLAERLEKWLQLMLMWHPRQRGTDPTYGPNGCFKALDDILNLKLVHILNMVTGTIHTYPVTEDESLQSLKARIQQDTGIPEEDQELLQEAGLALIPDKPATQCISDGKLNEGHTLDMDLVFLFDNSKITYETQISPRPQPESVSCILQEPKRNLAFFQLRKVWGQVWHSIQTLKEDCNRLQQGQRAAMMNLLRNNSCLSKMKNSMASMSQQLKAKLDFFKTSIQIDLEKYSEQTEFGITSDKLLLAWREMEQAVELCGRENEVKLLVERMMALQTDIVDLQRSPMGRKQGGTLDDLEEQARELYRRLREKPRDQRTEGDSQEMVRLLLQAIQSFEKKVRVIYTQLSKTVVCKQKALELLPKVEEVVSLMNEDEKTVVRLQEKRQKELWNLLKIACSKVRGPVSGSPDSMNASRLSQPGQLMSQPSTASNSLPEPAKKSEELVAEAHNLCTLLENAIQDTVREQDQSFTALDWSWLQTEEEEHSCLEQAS

[2] = target: Mitogen-activated protein kinase 14 (Homo sapiens, UniProt Q16539); test: Inhibition of recombinant p38alpha after 15 mins
Sequence of Mitogen-activated protein kinase 14 (Q16539 whole entry): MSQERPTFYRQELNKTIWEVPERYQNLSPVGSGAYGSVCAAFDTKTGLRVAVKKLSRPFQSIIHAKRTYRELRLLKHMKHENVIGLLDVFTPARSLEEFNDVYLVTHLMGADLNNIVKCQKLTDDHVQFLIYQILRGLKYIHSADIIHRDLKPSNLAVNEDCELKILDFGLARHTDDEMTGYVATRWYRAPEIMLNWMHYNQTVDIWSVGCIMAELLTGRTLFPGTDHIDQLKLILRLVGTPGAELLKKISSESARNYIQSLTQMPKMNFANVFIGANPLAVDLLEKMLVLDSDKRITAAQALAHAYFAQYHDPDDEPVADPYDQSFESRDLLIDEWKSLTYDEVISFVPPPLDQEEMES
Procedure, shortened: (§1)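 Each recombinant kinase was assayed with ATP at its own Km.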

[3] = target: Glycogen synthase kinase-3 beta (Homo sapiens, UniProt P49841); test: Inhibition of recombinant GSK3-beta after 15 mins; procedure, shortened: as §1
Sequence of Glycogen synthase kinase-3 beta (P49841 whole entry): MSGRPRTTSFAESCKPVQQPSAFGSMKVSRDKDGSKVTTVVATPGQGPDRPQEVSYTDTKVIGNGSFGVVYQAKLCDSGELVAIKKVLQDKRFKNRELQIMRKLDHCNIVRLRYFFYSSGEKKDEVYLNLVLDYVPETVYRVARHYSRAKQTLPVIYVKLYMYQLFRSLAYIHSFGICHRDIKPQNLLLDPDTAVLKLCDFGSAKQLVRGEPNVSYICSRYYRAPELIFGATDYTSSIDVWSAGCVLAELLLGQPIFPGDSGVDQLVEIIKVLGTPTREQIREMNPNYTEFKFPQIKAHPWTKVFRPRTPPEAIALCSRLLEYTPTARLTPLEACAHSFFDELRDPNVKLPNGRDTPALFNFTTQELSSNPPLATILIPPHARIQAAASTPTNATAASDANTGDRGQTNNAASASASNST

[4] = target: T2, Inhibitor of nuclear factor kappa-B kinase subunit alpha (Homo sapiens, UniProt O15111); test: Inhibition of recombinant IKKalpha after 15 mins
T2 sequence (O15111 whole entry): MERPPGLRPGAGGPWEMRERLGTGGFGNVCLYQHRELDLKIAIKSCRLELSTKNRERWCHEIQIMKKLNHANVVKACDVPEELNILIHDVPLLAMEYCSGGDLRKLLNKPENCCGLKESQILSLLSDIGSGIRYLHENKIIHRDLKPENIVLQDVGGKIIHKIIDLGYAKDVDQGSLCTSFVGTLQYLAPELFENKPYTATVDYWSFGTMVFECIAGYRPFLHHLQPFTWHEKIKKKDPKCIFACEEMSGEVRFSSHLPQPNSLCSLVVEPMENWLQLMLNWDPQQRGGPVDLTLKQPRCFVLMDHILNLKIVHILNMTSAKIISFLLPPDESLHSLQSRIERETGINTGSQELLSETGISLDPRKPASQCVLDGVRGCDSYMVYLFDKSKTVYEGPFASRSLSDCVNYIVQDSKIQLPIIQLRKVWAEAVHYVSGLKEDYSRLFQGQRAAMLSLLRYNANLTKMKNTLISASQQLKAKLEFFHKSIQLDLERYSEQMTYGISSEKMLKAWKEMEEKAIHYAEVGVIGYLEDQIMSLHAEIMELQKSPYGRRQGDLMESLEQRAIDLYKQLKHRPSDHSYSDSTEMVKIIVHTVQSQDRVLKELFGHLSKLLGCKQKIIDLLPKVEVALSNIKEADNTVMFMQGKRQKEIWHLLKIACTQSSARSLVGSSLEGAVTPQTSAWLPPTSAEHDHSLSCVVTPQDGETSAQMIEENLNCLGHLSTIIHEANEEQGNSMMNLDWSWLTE

[5] = target: Mitogen-activated protein kinase 10 (Homo sapiens, UniProt P53779); test: Inhibition of recombinant JNK3 after 15 mins; procedure, shortened: as §1
Sequence of Mitogen-activated protein kinase 10 (P53779 whole entry): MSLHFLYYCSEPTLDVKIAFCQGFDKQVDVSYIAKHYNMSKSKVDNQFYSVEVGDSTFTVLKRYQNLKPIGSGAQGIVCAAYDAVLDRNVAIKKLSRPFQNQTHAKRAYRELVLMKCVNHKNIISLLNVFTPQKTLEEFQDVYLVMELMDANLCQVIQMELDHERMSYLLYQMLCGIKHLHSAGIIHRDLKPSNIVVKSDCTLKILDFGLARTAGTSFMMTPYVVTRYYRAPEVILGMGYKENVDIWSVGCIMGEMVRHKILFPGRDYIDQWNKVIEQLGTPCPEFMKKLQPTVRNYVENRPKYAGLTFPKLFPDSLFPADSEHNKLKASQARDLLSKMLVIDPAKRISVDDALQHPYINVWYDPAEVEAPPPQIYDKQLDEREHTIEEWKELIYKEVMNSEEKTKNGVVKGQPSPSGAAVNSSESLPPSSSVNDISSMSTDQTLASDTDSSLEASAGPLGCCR

[6] = target: Cyclin-dependent kinase 2 (Homo sapiens, UniProt P24941); test: Inhibition of recombinant CDK2 after 15 mins
[7] = Apparent permeability of the compound at pH 7.4 by PAMPA method; assay type: ADME

Structure (SMILES) | IC50 (THP-1) | IC50 [1] | further results
CN(C)CCCNC(=O)c1ccc(-c2cnc3ccc(NCc4ccc(Cl)c(Cl)c4)nn23)cc1 | > 30 µM |  | 
CCN1CCC[C@H]1CNC(=O)c1ccc(-c2cnc3ccc(NCC4CC4)nn23)cc1 | 0.49 µM |  | 
O=C(NCCN1CCCC1)c1ccc(-c2cnc3ccc(NCc4ccc(Cl)c(Cl)c4)nn23)cc1 | > 30 µM | 590 nM | IC50 [2]: > 100 µM; IC50 [3]: > 100 µM; IC50 [4]: 4.6 µM; IC50 [5]: 90 µM; IC50 [6]: > 100 µM
O=C(NCCN1CCCCC1)c1ccc(-c2cnc3ccc(NCc4ccc(Cl)c(Cl)c4)nn23)cc1 | > 30 µM |  | 
O=C(NCCN1CCOCC1)c1ccc(-c2cnc3ccc(NCc4ccc(Cl)c(Cl)c4)nn23)cc1 |  | > 30000 nM | 
NCCCNC(=O)c1ccc(-c2cnc3ccc(NCc4ccc(Cl)c(Cl)c4)nn23)cc1 | 4.7 µM |  | 
CC(C)(N)CNC(=O)c1ccc(-c2cnc3ccc(NCc4ccc(Cl)c(Cl)c4)nn23)cc1 | 6.5 µM |  | 
O=C(NCCNc1ccccc1)c1ccc(-c2cnc3ccc(NCc4ccc(Cl)c(Cl)c4)nn23)cc1 | > 30 µM |  | 
O=C(NC[C@@H]1CCCN1)c1ccc(-c2cnc3ccc(NCc4ccc(Cl)c(Cl)c4)nn23)cc1 | 4 µM | 320 nM | IC50 [2]: > 100 µM; IC50 [3]: > 100 µM; Papp [7]: < 2 ×10⁻⁶ cm/s; IC50 [4]: 2.2 µM; IC50 [5]: > 100 µM; IC50 [6]: 95 µM
O=C(NC[C@@H]1CCNC1)c1ccc(-c2cnc3ccc(NCc4ccc(Cl)c(Cl)c4)nn23)cc1 | 17 µM | 10000 nM | 
O=C(NCC1CCNCC1)c1ccc(-c2cnc3ccc(NCc4ccc(Cl)c(Cl)c4)nn23)cc1 | > 30 µM |  | 
O=C(NC1CCNC1)c1ccc(-c2cnc3ccc(NCc4ccc(Cl)c(Cl)c4)nn23)cc1 (stereo not given) | 6.5 µM |  | 
O=C(NC1CCNCC1)c1ccc(-c2cnc3ccc(NCc4ccc(Cl)c(Cl)c4)nn23)cc1 | 4.4 µM |  | 
O=C(NCc1ccccn1)c1ccc(-c2cnc3ccc(NCc4ccc(Cl)c(Cl)c4)nn23)cc1 | > 30 µM |  | 
CN(C)CCN(C)C(=O)c1ccc(-c2cnc3ccc(NCc4ccc(Cl)c(Cl)c4)nn23)cc1 | 15 µM |  | 
NC1CN(C(=O)c2ccc(-c3cnc4ccc(NCc5ccc(Cl)c(Cl)c5)nn34)cc2)C1 | > 30 µM |  | 
O=C(c1ccc(-c2cnc3ccc(NCc4ccc(Cl)c(Cl)c4)nn23)cc1)N1CCC(N2CCCC2)CC1 | > 30 µM | 1400 nM | 
CN1CCN(C(=O)c2ccc(-c3cnc4ccc(NCc5ccc(Cl)c(Cl)c5)nn34)cc2)CC1 | 12 µM |  | 
CCNC(=O)c1ccc(-c2cnc3ccc(NCc4ccc(Cl)c(Cl)c4)nn23)cc1 | 27 µM | 27000 nM | 
NC(=O)c1ccc(-c2cnc3ccc(NCc4ccc(Cl)c(Cl)c4)nn23)cc1 | 1.7 µM |  | 
CNc1ccc2ncc(-c3ccc(C(=O)NC[C@@H]4CCCN4)cc3)n2n1 | 29 µM |  | 
CC(C)Nc1ccc2ncc(-c3ccc(C(=O)NC[C@@H]4CCCN4)cc3)n2n1 | 1.7 µM | 270 nM | 
O=C(NC[C@@H]1CCCN1)c1ccc(-c2cnc3ccc(NC4CC4)nn23)cc1 | 3.2 µM |  | 

Structure (SMILES) | IC50 (THP-1) | IC50 [1] | further results
O=C(NC[C@@H]1CCCN1)c1ccc(-c2cnc3ccc(NCC4CC4)nn23)cc1 | 0.69 µM | 55 nM | IC50 [2]: > 100 µM; IC50 [3]: > 100 µM; Papp [7]: < 2 ×10⁻⁶ cm/s; IC50 [4]: 40 µM; IC50 [5]: > 100 µM; IC50 [6]: > 100 µM
O=C(NC[C@@H]1CCCN1)c1ccc(-c2cnc3ccc(NCc4ccccc4)nn23)cc1 | 3.7 µM |  | 
O=C(NC[C@@H]1CCCN1)c1ccc(-c2cnc3ccc(NCc4cccc(Cl)c4)nn23)cc1 | 2.7 µM | 190 nM | IC50 [2]: > 100 µM; IC50 [3]: > 100 µM; Papp [7]: < 2 ×10⁻⁶ cm/s; IC50 [4]: > 4 µM; IC50 [5]: 78 µM; IC50 [6]: > 100 µM
O=C(NC[C@@H]1CCCN1)c1ccc(-c2cnc3ccc(NCCO)nn23)cc1 | > 30 µM |  | 
O=C(NC[C@@H]1CCCN1)c1ccc(-c2cnc3ccc(NCCCO)nn23)cc1 | > 30 µM |  | 
CC(=O)NCCNc1ccc2ncc(-c3ccc(C(=O)NC[C@@H]4CCCN4)cc3)n2n1 | > 30 µM |  | 
O=C(NC[C@@H]1CCCN1)c1ccc(-c2cnc3ccc(NCCc4cnc[nH]4)nn23)cc1 | > 30 µM | 3000 nM | 
O=C(NC[C@@H]1CCCN1)c1ccc(-c2cnc3ccc(NCCCn4ccnc4)nn23)cc1 | > 30 µM | 380 nM | 
O=C(NC[C@@H]1CCCN1)c1ccc(-c2cnc3ccc(N[C@H]4CC[C@H](O)CC4)nn23)cc1 | > 30 µM |  | 
CN(C)c1ccc2ncc(-c3ccc(C(=O)NC[C@@H]4CCCN4)cc3)n2n1 | 20 µM |  | 
O=C(NC[C@@H]1CCCN1)c1ccc(-c2cnc3ccc(N4CCOCC4)nn23)cc1 |  | > 30000 nM | 
O=C(NC[C@@H]1CCCN1)c1ccc(-c2cnc3ccc(N4CCC(O)CC4)nn23)cc1 |  | > 30000 nM | 
CCN(CC)CCNC(=O)c1ccc(-c2cnc3ccc(NCC4CC4)nn23)cc1 | 1.2 µM |  | 
CN(C)CCN(C)C(=O)c1ccc(-c2cnc3ccc(NCC4CC4)nn23)cc1 | 2.4 µM |  | 
CC(N)CNC(=O)c1ccc(-c2cnc3ccc(NCC4CC4)nn23)cc1 (stereo not given) | 1.5 µM | 310 nM | 
CC(CN(C)C)NC(=O)c1ccc(-c2cnc3ccc(NCC4CC4)nn23)cc1 (stereo not given) | 2.1 µM |  | 
O=C(c1ccc(-c2cnc3ccc(NCC4CC4)nn23)cc1)N1CCC[C@H]1CN1CCCC1 |  | 5100 nM | 
O=C(c1ccc(-c2cnc3ccc(NCC4CC4)nn23)cc1)N1CCC[C@@H]1CN1CCCC1 | 2.1 µM | 160 nM | 
O=C(NC[C@H]1CCCN1)c1ccc(-c2cnc3ccc(NCC4CC4)nn23)cc1 | 1.6 µM | 100 nM | 
O=C(NC[C@@H]1CCCCN1)c1ccc(-c2cnc3ccc(NCC4CC4)nn23)cc1 | 1.5 µM |  | 
CN1CCC[C@H]1CNC(=O)c1ccc(-c2cnc3ccc(NCC4CC4)nn23)cc1 | 1.3 µM | 110 nM | 
NCCNC(=O)c1ccc(-c2cnc3ccc(NCc4ccc(Cl)c(Cl)c4)nn23)cc1 | 2.4 µM |  | 
CN(C)CCNC(=O)c1ccc(-c2cnc3ccc(NCc4ccc(Cl)c(Cl)c4)nn23)cc1 | > 30 µM |  | IC50 [3]: > 100 µM; IC50 [6]: > 100 µM
